Laboratory results published in ChEMBL document CHEMBL2086239, “Synthesis and biological evaluation of combretastatin-amidobenzothiazole conjugates as potential anticancer agents” (Eur J Med Chem, 2012).
Active and inactive are the calls of the source. The rule behind the calls is not given here.

Tests used:
IMR-32 = assay: Cytotoxicity against human IMR32 cells after 48 hrs assessed as inhibition of cell growth at 10 uM after 48 hrs by SRB assay relative to control; assay type: functional; settings: IMR-32, 48 h, read-out: GI
Summary of the method: (§1)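 SRB protein assay in DMEM with 10% FBS at 37 °C, 5% CO2, 100% relative humidity. Cells seeded in 96-well plates, incubated 24 h, then exposed to drug at 10 µM for 48 h and processed per standard protocol. Absorbance read at 560 nm; growth percentage calculated for test wells relative to control wells.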

PC-3 = assay: Cytotoxicity against human PC3 cells after 48 hrs assessed as inhibition of cell growth at 10 uM after 48 hrs by SRB assay relative to control; assay type: functional; settings: PC-3, 48 h, read-out: GI; summary of the method: as §1
K562 = assay: Growth inhibition of human K562 cells after 48 hrs by SRB assay; assay type: functional; settings: K562, 48 h
Summary of the method: (§2)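 NCI 60-cell-line screen: after preliminary screening, tested at five dose concentrations on 59 human tumour lines covering leukemia, lung, colon, CNS, melanoma, ovarian, renal, prostate and breast.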

RPMI-8226 = assay: Growth inhibition of human RPMI8226 cells after 48 hrs by SRB assay; assay type: functional; settings: RPMI-8226, 48 h; summary of the method: as §2
EKVX = assay: Growth inhibition of human EKVX cells after 48 hrs by SRB assay; assay type: functional; summary of the method: as §2
NCI-H522 = assay: Growth inhibition of human NCI-H522 cells after 48 hrs by SRB assay; assay type: functional; settings: NCI-H522, 48 h; summary of the method: as §2
HCT-116 = assay: Growth inhibition of human HCT116 cells after 48 hrs by SRB assay; assay type: functional; settings: HCT-116, 48 h; summary of the method: as §2
KM12 = assay: Growth inhibition of human KM12 cells after 48 hrs by SRB assay; assay type: functional; settings: KM12, 48 h; summary of the method: as §2
SF-268 = assay: Growth inhibition of human SF268 cells after 48 hrs by SRB assay; assay type: functional; settings: SF-268, 48 h; summary of the method: as §2
SF-539 = assay: Growth inhibition of human SF539 cells after 48 hrs by SRB assay; assay type: functional; settings: SF-539, 48 h
Summary of the method: (§3)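 NCI 60-cell-line panel, five-dose testing after preliminary screen; sulforhodamine B protein assay in DMEM with 10% FBS, 37 °C, 5% CO2, 100% humidity. Cells seeded and incubated 24 h before compound addition, then exposed 48 h. Absorbance read at 560 nm; growth percentage relative to control wells; GI50 taken as concentration giving 50% growth inhibition.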

SNB-75 = assay: Growth inhibition of human SNB75 cells after 48 hrs by SRB assay; assay type: functional; settings: SNB-75, 48 h; summary of the method: as §3
Malme-3M = assay: Growth inhibition of human MALME-3M cells after 48 hrs by SRB assay; assay type: functional; summary of the method: as §2
M14 = assay: Growth inhibition of human M14 cells after 48 hrs by SRB assay; assay type: functional; settings: M14, 48 h; summary of the method: as §2
UACC-257 = assay: Growth inhibition of human UACC257 cells after 48 hrs by SRB assay; assay type: functional; summary of the method: as §3
UACC-62 = assay: Growth inhibition of human UACC62 cells after 48 hrs by SRB assay; assay type: functional; settings: UACC-62, 48 h; summary of the method: as §3
OVCAR-8 = assay: Growth inhibition of human OVCAR8 cells after 48 hrs by SRB assay; assay type: functional; settings: OVCAR-8, 48 h; summary of the method: as §2
NCI/ADR-RES = assay: Growth inhibition of human NCI/ADR-RES cells after 48 hrs by SRB assay; assay type: functional; summary of the method: as §2
SK-OV-3 = assay: Growth inhibition of human SKOV3 cells after 48 hrs by SRB assay; assay type: functional; settings: SK-OV-3, 48 h; summary of the method: as §3
RXF 393 = assay: Growth inhibition of human RXF393 cells after 48 hrs by SRB assay; assay type: functional; settings: RXF 393, 48 h; summary of the method: as §2
SN12C = assay: Growth inhibition of human SN12C cells after 48 hrs by SRB assay; assay type: functional; summary of the method: as §3
UO-31 = assay: Growth inhibition of human UO31 cells after 48 hrs by SRB assay; assay type: functional; settings: UO-31, 48 h; summary of the method: as §3
DU-145 = assay: Growth inhibition of human DU145 cells after 48 hrs by SRB assay; assay type: functional; settings: DU-145, 48 h; summary of the method: as §2
MCF7 [1] = assay: Growth inhibition of human MCF7 cells after 48 hrs by SRB assay; assay type: functional; settings: MCF7, 48 h; summary of the method: as §2
MDA-MB-231 = assay: Growth inhibition of human MDA-MB-231 cells after 48 hrs by SRB assay; assay type: functional; settings: MDA-MB-231, 48 h; summary of the method: as §2
BT-549 = assay: Growth inhibition of human BT549 cells after 48 hrs by SRB assay; assay type: functional; settings: BT-549, 48 h; summary of the method: as §2
T47D = assay: Growth inhibition of human T47D cells after 48 hrs by SRB assay; assay type: functional; summary of the method: as §3
MDA-MB-468 = assay: Growth inhibition of human MDA-MB-468 cells after 48 hrs by SRB assay; assay type: functional; settings: MDA-MB-468, 48 h; summary of the method: as §2
[2] = Inhibition of tubulin polymerization after 30 mins to 1 hr by spectrophotometry
Summary of the method: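 This was a kit-based tubulin polymerization assay. Kit tubulin in G-PEM buffer was incubated with compounds, and polymerization was followed as optical density at 340 nm for 30 min to 1 h. Inhibition was read as a decrease in OD. Nocodazole and paclitaxel were run as reference destabilizer and stabilizer.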

MCF7 [3] = assay: Inhibition of microtubule organization in human MCF7 cells at 4 uM after 24 hrs by immunofluorescence analysis; assay type: cell-based
Summary of the method: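 MCF-7 cells were grown in DMEM with 10% fetal calf serum and penicillin/streptomycin at 37 °C and 5% CO2. Cells on cover slips were treated for 24 h, then fixed in 4% paraformaldehyde for 20 min. They were permeabilised with 0.2% Triton X-100, held in methanol at 4 °C overnight and blocked with 1% BSA. Staining used anti-α-tubulin (1:100, 2 h RT), FITC secondary and a DAPI/PI mount, with confocal imaging.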

[4] = molecular target: Mitogen-activated protein kinase; ERK1/ERK2 (Homo sapiens) (UniProt P27361+P28482); assay: Inhibition of nuclear translocation of phosphorylated ERK1/2 in human MCF7 cells at 4 uM after 24 hrs by immunofluorescence assay; assay type: cell-based
Chain of Mitogen-activated protein kinase; ERK1/ERK2 (Homo sapiens) (P27361 whole entry, looked up): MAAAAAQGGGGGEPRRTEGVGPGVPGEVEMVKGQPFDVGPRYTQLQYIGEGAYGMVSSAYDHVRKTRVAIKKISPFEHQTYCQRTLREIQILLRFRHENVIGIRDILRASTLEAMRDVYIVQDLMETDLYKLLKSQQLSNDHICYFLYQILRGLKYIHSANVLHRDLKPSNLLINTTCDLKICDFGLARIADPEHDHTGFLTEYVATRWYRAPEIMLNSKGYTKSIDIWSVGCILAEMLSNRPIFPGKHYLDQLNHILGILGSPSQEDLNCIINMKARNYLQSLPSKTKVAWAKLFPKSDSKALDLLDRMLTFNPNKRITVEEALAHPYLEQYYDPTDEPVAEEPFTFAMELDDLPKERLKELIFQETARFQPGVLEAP
Chain of Mitogen-activated protein kinase; ERK1/ERK2 (Homo sapiens) (P28482 whole entry, looked up): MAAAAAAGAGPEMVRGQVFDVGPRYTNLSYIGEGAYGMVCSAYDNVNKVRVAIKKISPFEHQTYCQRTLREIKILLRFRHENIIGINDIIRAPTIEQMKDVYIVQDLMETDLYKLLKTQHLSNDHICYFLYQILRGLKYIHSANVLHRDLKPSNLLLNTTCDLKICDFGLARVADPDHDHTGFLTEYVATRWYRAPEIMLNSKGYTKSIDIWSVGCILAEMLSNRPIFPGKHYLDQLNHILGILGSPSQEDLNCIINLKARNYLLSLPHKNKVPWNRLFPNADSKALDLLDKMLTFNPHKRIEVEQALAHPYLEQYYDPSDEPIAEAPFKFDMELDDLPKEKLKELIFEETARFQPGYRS
Summary of the method: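 MCF-7 cells (DMEM, 10% fetal calf serum, 37 °C, 5% CO2) were treated on cover slips for 24 h. They were fixed in 4% paraformaldehyde, permeabilised with 0.2% Triton X-100, held in methanol at 4 °C overnight and blocked with 1% BSA for 60 min. Anti-phospho-ERK antibody (1:100, 2 h RT) was followed by FITC anti-rabbit secondary for 1 h and a DAPI/PI mount. Subcellular pERK localisation was imaged by confocal microscopy.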

MCF7 [5] = assay: Cytotoxicity against human MCF7 cells at 4 uM after 24 hrs by MTT assay; assay type: functional, cell-based
Summary of the method: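 MCF-7 cells grown in DMEM with 10% fetal calf serum, penicillin and streptomycin at 37 °C, 5% CO2. Seeded at 10,000 cells/well, incubated overnight, then treated 24 h at 4 µM. Medium replaced with fresh medium plus MTT dye, incubated 2 h at 37 °C. Absorbance read at 570 nm; O.D. taken as viability versus untreated control.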

Row | SMILES | inhibition of growth at 10 µM (IMR-32) [%] | inhibition of growth at 10 µM (PC-3) [%] | GI50 (K562) [µM] | GI50 (RPMI-8226) [µM] | GI50 (EKVX) [µM] | GI50 (NCI-H522) [µM] | GI50 (HCT-116) [µM] | GI50 (KM12) [µM] | GI50 (SF-268) [µM] | GI50 (SF-539) [µM] | GI50 (SNB-75) [µM] | GI50 (M14) [µM] | GI50 (UACC-62) [µM] | GI50 (OVCAR-8) [µM] | GI50 (NCI/ADR-RES) [µM] | GI50 (SK-OV-3) [µM] | GI50 (RXF 393) [µM] | GI50 (SN12C) [µM] | GI50 (UO-31) [µM] | GI50 (DU-145) [µM] | other results
1 | COc1ccc(/C=C\c2cc(OC)c(OC)c(OC)c2)cc1OCC(=O)Nc1nc2ccccc2s1 | 91 | 44 | 0.042 | 0.15 | 0.038 | 0.079 | 0.046 | 0.058 | 0.18 | 0.045 | 0.046 | 0.072 | 0.063 | 0.25 | 0.033 | 0.34 | 0.05 | 0.37 | 0.58 | 0.1 | GI50 (Malme-3M): 1.99 µM; GI50 (UACC-257; UACC-257, 48 h): 11 µM; GI50 (MCF7 [1]): 0.051 µM; GI50 (MDA-MB-231): 0.19 µM; GI50 (BT-549): 0.41 µM; GI50 (T47D): 1 µM; GI50 (MDA-MB-468): 0.1 µM; IC50 [2]: 5 µM; inhibition (MCF7 [3]): Active; inhibition [4]: Active; Activity (MCF7 [5]): Active
2 | COc1ccc2nc(NC(=O)COc3cc(/C=C\c4cc(OC)c(OC)c(OC)c4)ccc3OC)sc2c1 | 73 | 33 | 3.6 | 5.43 | 5.11 | 3.09 | 3.7 | 3.12 | 4.31 | 2.84 | 1.91 | 4.33 | 5.93 | 5.28 | 2.3 | 4.69 | 2.5 | 5.75 | 4.31 | 2.04 | GI50 (Malme-3M): inactive; GI50 (UACC-257; UACC-257, 48 h): 63 µM; GI50 (MCF7 [1]): 2.88 µM; GI50 (MDA-MB-231): 5.4 µM; GI50 (BT-549): 21.2 µM; GI50 (T47D): 4.03 µM; GI50 (MDA-MB-468): 2.29 µM
3 | COc1ccc(/C=C\c2cc(OC)c(OC)c(OC)c2)cc1OCC(=O)Nc1nc2ccc(OC(F)(F)F)cc2s1 | 44 | 34 | 3.43 | 5.83 | 7.89 | 3.16 | 3.92 | 4.48 | 6.01 | 2.28 | 1.56 | 4.36 | 5.11 | 5 | 2.7 | 8.42 | 2.65 | 6.42 | 4.37 | 4.11 | GI50 (UACC-257): inactive; GI50 (MCF7 [1]): 2.89 µM; GI50 (MDA-MB-231): 5.16 µM; GI50 (BT-549): 10.5 µM; GI50 (T47D): 3.95 µM; GI50 (MDA-MB-468): 2.3 µM
4 | COc1ccc(/C=C\c2cc(OC)c(OC)c(OC)c2)cc1OCC(=O)Nc1nc2ccc(F)cc2s1 | 77 | 32 | 3.62 | 6.36 | 5.72 | 2.92 | 4.48 | 4.78 | 7.23 | 4.51 | 4.39 | 6.82 | 4.05 | 7.15 | 2.55 | 8 | 6.29 | 4.61 | 2.56 | 8.97 | GI50 (Malme-3M): 5.22 µM; GI50 (UACC-257; UACC-257, 48 h): 8.69 µM; GI50 (MCF7 [1]): 2.3 µM; GI50 (MDA-MB-231): 9.34 µM; GI50 (BT-549): 16.7 µM; GI50 (T47D): 3.39 µM; GI50 (MDA-MB-468): 3.68 µM; Activity (MCF7 [5]): Active
